In ChEMBL document CHEMBL1154897, “HPLC-based activity profiling: discovery of piperine as a positive GABA(A) receptor modulator targeting a benzodiazepine-independent binding site” (J Nat Prod, 2010):
pEC50, pIC50: −log10 of the molar value. Activity calls are given as the source filed them. The calls are words filed in the database; no cut-off is given here.

Key:
Oocyte [1] = assay: Activation of rat GABA alpha-1-beta-2-gamma-2 receptor expressed in xenopus oocytes assessed as potentiation of GABA-induced chloride current at 100 uM after 90 secs by two […] electrode voltage clamp assay; type: cell-based
Outline: (§1)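 Rat α1, β2, γ2S cRNAs (1:1:10) injected into collagenase-defolliculated Xenopus oocytes, stored at 18 °C in ND96, recorded on days 1–5. Two-microelectrode voltage clamp at −70 mV. Bath: 90 mM NaCl, 1 mM KCl, 1 mM MgCl2, 1 mM CaCl2, 5 mM HEPES, pH 7.4. Cells with maximal currents > 3 μA discarded. Solutions delivered by automated fast perfusion.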

Oocyte [2] = assay: Activation of rat GABA alpha-1-beta-2-gamma-2 receptor expressed in xenopus oocytes assessed as potentiation of chloride current at 100 uM after 90 secs by two […] electrode voltage clamp assay; type: cell-based; outline: as §1
[3] = (§2) Activation of rat GABA alpha-1-beta-2-gamma-2 receptor expressed in xenopus oocytes assessed as potentiation of GABA-induced chloride current after 90 secs by two […] electrode voltage clamp assay; type: cell-based; details: Oocyte
Outline: (§3)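 Xenopus oocytes injected with rat α1, β2, γ2S cRNAs (1:1:10), kept at 18 °C in ND96, recorded days 1–5. Two-electrode voltage clamp at −70 mV in bath containing 90 mM NaCl, 1 mM KCl, 1 mM MgCl2, 1 mM CaCl2, 5 mM HEPES, pH 7.4. Compound (1–300 μM) preapplied 90 s, then coapplied with GABA EC5–10 by fast perfusion. Values n = 3.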

Oocyte [4] = assay: as §2; type: cell-based; outline: as §3
Oocyte [5] = assay: Activation of rat GABA alpha-1-beta-2-gamma-2 receptor expressed in xenopus oocytes assessed as potentiation of GABA-induced chloride current at 300 uM after 90 secs by two […] electrode voltage clamp assay; type: cell-based; outline: as §1
Oocyte [6] = assay: Activation of rat GABA alpha-1-beta-2-gamma-2 receptor expressed in xenopus oocytes assessed as potentiation of GABA-induced chloride current at 100 uM after 90 secs by two […] electrode voltage clamp assay in presence of 1 uM Diazepam; type: cell-based; outline: as §1
[7] = Displacement of [3H]-flumazenil from GABAA receptor
Oocyte [8] = assay: Activation of rat GABA alpha-1-beta-2-gamma-2 receptor expressed in xenopus oocytes assessed as potentiation of GABA-induced chloride current at 300 uM after 90 secs by two […] electrode voltage clamp assay relative to control in presence of flumazenil; type: cell-based; outline: as §1

Compound | Activity (Oocyte [1]) | Activity (Oocyte [2]) | pEC50 [3] | Activity (Oocyte [4]) | Activity (Oocyte [5]) | Activity (Oocyte [6]) | pIC50 [7] | Activity (Oocyte [8])
CC(C)CNC(=O)/C=C/C=C/c1ccc2c(c1)OCO2 | -10% | inactive |  |  |  |  |  | 
O=C(/C=C/CCc1ccc2c(c1)OCO2)N1CCCCC1 [PIPERANINE] | 138% | inactive | 4.25 | Dose-dependent effect | 187% |  |  | 
O=C(CCCC/C=C/c1ccc2c(c1)OCO2)N1CCCCC1 | 32% | inactive |  |  |  |  |  | 
O=C(/C=C/C=C/c1ccc2c(c1)OCO2)N1CCCCC1 [PIPERINE] | 226% | inactive | 4.28 | Dose-dependent effect | 302% | 391% | 2.92 | 334%
O=C(/C=C/C=C/c1ccc2c(c1)OCO2)N1CCCC1 | -29% | inactive |  |  |  |  |  | 
